# Experimental data as given in ChEMBL document CHEMBL1134780, “Indolequinone antitumor agents: correlation between quinone structure and rate of metabolism by recombinant human NAD(P)H:quinone oxidoreductase. Part 2” (J Med Chem, 2001).
# pIC50: −log10 of the molar value.
# What was measured:
# BE-WT = experiment: Cytotoxicity against BE human colon carcinoma cell lines BE-WT(No NQO1 activity); type: functional, cell-based
# Procedure, shortened: (§1)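 MTT assay in BE colon carcinoma cells, wild-type (BE-WT) or stably transfected with human NQO1 cDNA (BE-NQ). Cells grown in MEM/10% FBS at 37 °C, 5% CO2, plated at (1–2) × 10^4 cells/mL and attached 16 h. Drug exposure 2 h, then drug-free medium for 5–7 days. MTT for 4 h, formazan dissolved in DMSO, A550. IC50 taken from % control versus concentration plots.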
# [1] = molecular target: NAD(P)H dehydrogenase [quinone] 1 (Homo sapiens) (UniProt P15559); experiment: Ability to inactivate Recombinant human NQO1; type: functional; parameters: concentration or dose not given beside the values
# NAD(P)H dehydrogenase [quinone] 1 (Homo sapiens), sequence (P15559 whole entry): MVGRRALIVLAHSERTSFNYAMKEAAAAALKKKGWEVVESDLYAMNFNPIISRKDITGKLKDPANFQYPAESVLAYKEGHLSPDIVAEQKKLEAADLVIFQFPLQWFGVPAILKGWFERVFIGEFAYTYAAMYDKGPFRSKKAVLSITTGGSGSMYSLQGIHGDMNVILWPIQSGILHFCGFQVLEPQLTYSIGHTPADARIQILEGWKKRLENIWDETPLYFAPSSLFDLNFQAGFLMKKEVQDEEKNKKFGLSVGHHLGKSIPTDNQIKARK
# Procedure, shortened: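 Recombinant hNQO1 (1–2 µg) preincubated 30 min at 22 °C with 10 µM indolequinone, with or without 100 µM NADH, in 25 mM Tris-HCl pH 7.4 + 2 mg/mL Tween-20. Reaction stopped with cold Tris-HCl/250 mM sucrose. Residual activity measured as reduction of 40 µM DPIP with 200 µM NADH (0.7 mg/mL BSA) at 600 nm for 30 s. Reported as % remaining, +NADH versus −NADH.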
# [2] = molecular target: NAD(P)H dehydrogenase [quinone] 1 (Homo sapiens) (UniProt P15559); experiment: NADH oxidation is used as a measure metabolism since 1 mol of NADH is oxidized for each mole of compound that is reduced; type: functional
# BE-NQ = experiment: Cytotoxicity against BE human colon carcinoma cell lines BE-NQ( high NQO1 activity); type: functional, cell-based; procedure, shortened: as §1
SMILES,pIC50 (BE-WT),Enzyme activity [1],Metabolism [2],pIC50 (BE-NQ)
COC1=CC(=O)c2c(c(COc3ccc([N+](=O)[O-])cc3)cn2C)C1=O,5.98,52%,0.29 µM/min/mg,6.36
CCOC(=O)c1c2c(n(C3CC3)c1C)C(=O)C=C(OC)C2=O,–,–,36.6 µM/min/mg,–
COC1=C(C)C(=O)c2c(c(CO)c(C)n2-c2ccccc2)C1=O,–,–,3 µM/min/mg,–
CN1CCN(C2=CC(=O)c3c(c(CO)c(-c4ccccc4)n3C)C2=O)CC1,–,–,0.15 µM/min/mg,–
COC1=CC(=O)c2c(c(C(C)O)c(C)n2C)C1=O (centres undefined),–,–,10.4 µM/min/mg,–
CCOC(=O)c1c2c(n(-c3ccccc3)c1C)C(=O)C=C(OC)C2=O,–,–,16.4 µM/min/mg,–
COC(=O)c1c2c(n(C)c1C)C(=O)C(C)=C(OC)C2=O,–,–,13.7 µM/min/mg,–
CCCn1c(C)c(C(=O)OCC)c2c1C(=O)C=C(OC)C2=O,–,–,77.6 µM/min/mg,–
COC1=CC(=O)c2c(c(COc3ccc(NC(C)=O)cc3)c(C)n2C)C1=O,4.99,–,0.38 µM/min/mg,5.18
COC1=CC(=O)c2[nH]c(C)c(C(C)=O)c2C1=O,–,–,29.8 µM/min/mg,–
CCOC(=O)CNC(=O)OCc1c2c(n(C)c1C)C(=O)C=C(OC)C2=O,5.42,19%,0.11 µM/min/mg,5.49
COC1=CC(=O)c2[nH]c(C)c(C(C)O)c2C1=O (centres undefined),–,–,27.7 µM/min/mg,–
CCc1c(CO)c2c(n1Cc1ccccc1)C(=O)C=C(OC)C2=O,–,–,0.9 µM/min/mg,–
COC1=C(C)C(=O)c2c(c(CO)c(C)n2CCN2CCOCC2)C1=O,–,–,7.6 µM/min/mg,–
COC1=CC(=O)c2c(c(COc3ccc([N+](=O)[O-])cc3OC)c(C)n2C)C1=O,5.82,–,0.05 µM/min/mg,6.29
COC1=C(C)C(=O)c2c(c(CO)c(C)n2C)C1=O,–,–,3.8 µM/min/mg,–
COC1=CC(=O)c2c(c(COC(=O)Cc3ccc(-c4ccccc4)cc3)c(C)n2C)C1=O,5.26,0%,0.09 µM/min/mg,5.29
COC1=CC(=O)c2c(c(CO)c(C)n2-c2ccc(F)cc2)C1=O,–,–,9.2 µM/min/mg,–

SMILES,pIC50 (BE-WT),Enzyme activity [1],Metabolism [2],pIC50 (BE-NQ)
COC1=CC(=O)c2c(c(COc3ccc([N+](=O)[O-])cc3F)c(C)n2C)C1=O,5.82,0%,0.05 µM/min/mg,5.92
COC1=CC(=O)c2c(c(COc3cc([N+](=O)[O-])ccc3OC)c(C)n2C)C1=O,4.46,13%,0.05 µM/min/mg,5.19
CCOC(=O)c1c2c(n(-c3ccccc3)c1C)C(=O)C(C)=C(OC)C2=O,–,–,7.9 µM/min/mg,–
Cc1c(C(C)O)c2c(n1C)C(=O)C=C(N1CCOCC1)C2=O (centres undefined),–,–,0.27 µM/min/mg,–
CCOC(=O)c1c2c(n(C)c1-c1ccc3ccccc3c1)C(=O)C=C(OC)C2=O,4.31,–,0.23 µM/min/mg,< 4.30
COC1=CC(=O)c2c(c(CO)c(-c3ccc4ccccc4c3)n2C)C1=O,< 4.30,–,4 µM/min/mg,< 4.30
COC1=CC(=O)c2c(c(CO)cn2C)C1=O,< 4.30,96%,13.6 µM/min/mg,< 4.30
CCCn1c(C)c(CO)c2c1C(=O)C=C(OC)C2=O,–,–,1.3 µM/min/mg,–
CCOC(=O)c1c2c(n(CCN3CCOCC3)c1C)C(=O)C(C)=C(OC)C2=O,–,–,39.4 µM/min/mg,–
COC1=CC(=O)c2c(c(CO)c(C)n2C2CC2)C1=O,–,–,14 µM/min/mg,–
CCOC(=S)SCc1c2c(n(C)c1C)C(=O)C=C(OC)C2=O,< 4.30,–,1.1 µM/min/mg,< 4.30
COC1=CC(=O)c2c(c(COc3ccccc3)c(C)n2C)C1=O,–,–,0.28 µM/min/mg,–
CCCn1c(C)c(CO)c2c1C(=O)C(C)=C(OC)C2=O,–,–,1.7 µM/min/mg,–
COC1=CC(=O)c2c(c(COC(C)=O)c(C)n2C)C1=O,–,0%,–,–
CCc1c(C(=O)OC)c2c(n1Cc1ccccc1)C(=O)C=C(OC)C2=O,–,–,9.3 µM/min/mg,–
CCCn1c(C)c(C(=O)OCC)c2c1C(=O)C(C)=C(OC)C2=O,–,–,18.6 µM/min/mg,–
COC1=CC(=O)c2c(c(CO)c(C)n2-c2ccccc2)C1=O,–,–,6 µM/min/mg,–
CCOC(=O)c1c2c(n(-c3ccc(F)cc3)c1C)C(=O)C=C(OC)C2=O,–,–,3.9 µM/min/mg,–
